High-throughput results as filed in PubChem.
This is a sample that favours compounds with a hit; in the whole collection about 5.8% have one here.
Pf Dd2 inh: inhibitors of Plasmodium falciparum Dd2 growth | P. falciparum Dd2 growth, SYBR Green, 72 h; stronger effect = lower value | AID 1159554 | 94,000 tested, 2.3% active | activity change, % at 10 µM; in the data active = activity change below about -80%; inconclusive = no clear call, values can overlap the other calls
GASC1 inh: blocks human GASC-1 (KDM4C) demethylase activity; Q9H3R0; GST-KDM4C 2-372, H3K9me3 peptide, LANCE TR-FRET; inhibition, % at 12.5 µM; 96,000 tested, 0.15% active;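 active = mean replicate inhibition above about 25%, with at least 55% of replicates also reaching it, limit read from the data, passing the limit was not always enough; inconclusive = only one of those two conditions met; inactive = neither condition met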
Target sequence (Q9H3R0 2-372 limits assumed): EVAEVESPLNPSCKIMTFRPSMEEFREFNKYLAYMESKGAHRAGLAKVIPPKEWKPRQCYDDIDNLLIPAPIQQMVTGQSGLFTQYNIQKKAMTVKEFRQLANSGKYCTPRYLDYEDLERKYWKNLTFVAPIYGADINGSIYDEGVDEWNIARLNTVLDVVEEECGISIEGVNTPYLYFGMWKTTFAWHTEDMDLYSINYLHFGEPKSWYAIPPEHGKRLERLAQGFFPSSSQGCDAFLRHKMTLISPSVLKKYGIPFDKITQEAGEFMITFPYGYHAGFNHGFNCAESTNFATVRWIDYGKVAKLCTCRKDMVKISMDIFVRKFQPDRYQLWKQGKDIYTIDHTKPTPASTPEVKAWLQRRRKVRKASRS
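Material: GST-tagged GASC-1 (JMJD2C) catalytic fragment, aa 2-372. Input: enzyme final amount 10 nM. Medium: HEPES buffer, pH 7.5, plus ascorbate. Reagent: H3K9me3 peptide substrate, Fe(II), 2-oxoglutarate. Doses: single dose. Times: reaction 30 min RT, detection step 1 h RT. Measured by: LANCE TR-FRET. Evaluation: Fall in 671/618 emission ratio as inhibition.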
T cruzi growth-1: blocks T. cruzi growth in NIH3T3 culture; T. cruzi beta-gal in NIH3T3, GalScreen luminescence, 90 h; AID 624255; 77,000 tested, 5.9% active; inhibition, % at 8.34 µM;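 active = mean inhibition above about 93%, with at least 55% of replicates each passing it, limit read from the data, passing the limit was not always enough; inconclusive = only one of those two conditions holds; inactive = neither condition holds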
IDH1 mut inh: IDH1 R132H (human) inhibition. O75874. IDH1 R132H reductase, diaphorase/resazurin fluorescence, 60 min. inhibition, % at 10 µM. 70,000 tested, 0.18% active. AID 624101; in the data active = inhibition above about 34%; inconclusive = no clear call, values can overlap the other calls; inactive = below about 11%;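 also: 0% = DMSO and 100% = no enzyme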
T cruzi growth-2: Trypanosoma cruzi proliferation inhibition. shares compounds with T cruzi growth-1. T. cruzi beta-gal in NIH3T3, GalScreen luminescence, 90 h. inhibition, % at 8.35 µM. 5,600 tested, 72% active;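 active = mean replicate inhibition above about 95% and at least 55% of replicates individually reaching it, limit read from the data; inconclusive = only one of the two criteria is met; inactive = neither criterion is met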
T cruzi growth-3: blocks T. cruzi growth in NIH3T3 host cells | T. cruzi beta-gal in NIH3T3, GalScreen luminescence, 90 h | shares compounds with T cruzi growth-1 | inhibition, % at 2.09 µM | AID 651740 | 5,600 tested, 21% active;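 active = mean inhibition above about 95%, with at least 55% of replicates also reaching it, limit read from the data; inconclusive = meets just one of the two conditions; inactive = meets neither condition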;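 also: plate controls were neutral control median for no effect and positive control median for full effect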
3T3 cytotox: kills mouse NIH/3T3 fibroblasts | shares compounds with T cruzi growth-1 | NIH/3T3 viability, CellTiter-Glo ATP luminescence, 90 h | cytotoxicity (signal decrease), % at 8.35 µM | 5,600 tested, 14% active;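 active = mean signal decrease across replicates above about 35% based on untreated-well scatter, with enough replicates individually passing, limit read from the data; inconclusive = no rule stated though some were filed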;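 also: 0% = median of neutral control wells and 100% = median of positive control wells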
NIH3T3 tox 2: kills mouse NIH/3T3 fibroblasts; shares compounds with T cruzi growth-1; inhibition, % at 24.9 µM; NIH/3T3 viability, CellTiter-Glo ATP luminescence, 90 h; 5,600 tested, 56% active;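 active = mean loss of cell viability signal at or above a set limit, and enough replicates individually reaching it; inconclusive = meets only the mean limit or only the replicate share; inactive = meets neither condition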;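 also: 0% = median of neutral control wells and 100% = median of positive control wells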
The depositor's hits bear a star; u = inconclusive; x = no result shown; + = active, no number.

SMILES	Pf Dd2 inh	GASC1 inh	T cruzi growth-1	IDH1 mut inh	T cruzi growth-2	T cruzi growth-3	3T3 cytotox	NIH3T3 tox 2
O=C(C1CCCC1)N1CC2(C1)[C@@H](c1ccccc1)[C@@H](CO)N2Cc1nccs1	-2.5	-2.1	x	x	x	x	x	x
C/C=C/c1ccc2c(c1)O[C@H](CN(C)C(=O)Nc1cc(F)ccc1F)[C@@H](C)CN([C@@H](C)CO)S2(=O)=O	-45.5	-0.2	100.3*	-2.6	101.1*	32.8	0.5	25.0
C[C@H]1CN([C@@H](C)CO)S(=O)(=O)c2ccc(C#CCN(C)C)cc2O[C@H]1CN(C)CC1CC1	-38.5	2.5	110.5*	-1.3	u	43.3	14.8	12.3
COc1cccc(-c2ccc([C@H]3[C@H](C#N)N(C(=O)Cc4ccncc4)[C@H]3CO)cc2)c1	u	0.3	u	x	101.8*	58.5	12.7	52.2*
O=C([C@H]1N[C@H]2c3ccc(/C=C/c4ccccc4)c(=O)n3C[C@H]2[C@@H]1CO)N1CCCCC1	x	-0.2	+	x	28.0	-31.1	-9.3	-18.0
COc1ccc(CNC(=O)C[C@H]2C[C@H]3c4cc(N(C)C)ccc4O[C@H]3[C@H](CO)O2)cc1	-45.4	18.9	-45.1	-0.8	x	x	x	x
COc1ccc(S(=O)(=O)Nc2ccc3c(c2)C(=O)N([C@@H](C)CO)C[C@H](C)[C@@H](CN(C)S(=O)(=O)c2cccs2)OCCCC[C@@H](C)O3)cc1	-73.9	-0.2	109.3*	-0.2	103.3*	60.0	-6.6	5.6
CCC(=O)N1C[C@@H]2[C@H](c3ccccc31)[C@H](CO)N2Cc1ccccc1OC	-70.8	-0.5	-4.5	x	x	x	x	x
COc1ccc(OC(=O)N(C)C[C@H]2OCc3cn(nn3)CCCC(=O)N([C@H](C)CO)C[C@H]2C)cc1	2.3	1.5	22.0	-0.2	x	x	x	x
C[C@@H]1CN([C@H](C)CO)S(=O)(=O)c2ccc(-c3cccc(F)c3)cc2O[C@H]1CN(C)C(=O)Nc1cc(F)ccc1F	-43.5	-2.4	114.5*	4.1	96.3*	77.9	64.1*	80.8*
COc1ccc(S(=O)(=O)N(C)C[C@H]2Oc3ccc(NC(=O)Nc4ccc(C(F)(F)F)cc4)cc3C(=O)N([C@H](C)CO)C[C@H]2C)cc1	-17.6	-2.8	u	0.1	102.9*	25.1	41.9*	50.7*
C[C@H]1CN([C@@H](C)CO)S(=O)(=O)c2ccc(C3=CCCCC3)cc2O[C@@H]1CN(C)Cc1cncnc1	-22.4	2.5	102.4*	1.8	101.8*	62.8	55.0*	69.2*
C[C@@H]1CN([C@@H](C)CO)C(=O)c2cc(NC(=O)Nc3ccc(C(F)(F)F)cc3)ccc2O[C@@H](C)CCCCO[C@H]1CN(C)S(=O)(=O)c1cccs1	-39.7	0.4	100.0*	x	104.9*	112.4*	24.7	16.4
CC(=O)N1CCCCN2[C@@H](CO)[C@@H](c3ccc(C#Cc4ccccc4F)cc3)[C@@H]2C1	18.7	-0.9	60.2	x	x	x	x	x
C[C@@H]1CN([C@H](C)CO)C(=O)Cc2cc(NS(=O)(=O)c3ccc(Cl)cc3)ccc2O[C@H]1CN(C)Cc1ccc(Cl)c(Cl)c1	10.0	-3.1	97.1*	0.2	107.5*	107.2*	-0.9	102.5*
C[C@H](CO)N1C[C@H](C)[C@@H](CN(C)Cc2ccc(Oc3ccccc3)cc2)Oc2ccc(N(C)C)cc2CC1=O	-22.9	0.8	116.1*	-0.1	114.2*	81.7	15.2	106.4*
Cc1ccc(-c2ccc([C@@H]3[C@@H](CO)N4CCCCN(S(=O)(=O)c5cccc(C)c5)C[C@H]34)cc2)cc1	-24.3	x	106.8*	x	100.9*	115.2*	53.8*	104.3*
CN(C)CC(=O)N1CCCCN2[C@H](C1)[C@H](c1ccc(/C=C/c3ccccc3)cc1)[C@@H]2CO	-4.9	-0.6	74.7	x	x	x	x	x
CNC[C@@H]1Oc2ccc(NC(=O)Nc3ccc(F)cc3)cc2C(=O)N([C@@H](C)CO)C[C@@H]1C	9.4	-0.1	x	1.9	x	x	x	x
C[C@@H]1CN([C@@H](C)CO)C(=O)c2cc(NC(=O)NC3CCCCC3)ccc2O[C@H]1CN(C)Cc1ccc(Cl)c(Cl)c1	3.0	0.2	u	5.6	110.5*	43.1	8.2	3.1
O=C(N[C@H]1CC[C@H](CCNS(=O)(=O)c2cccc(Cl)c2)O[C@H]1CO)c1ccccc1	6.1	-1.4	40.8	-0.1	x	x	x	x
CNC[C@H]1OCCCC[C@@H](C)Oc2ccc(NC(=O)NC(C)C)cc2C(=O)N([C@H](C)CO)C[C@@H]1C	29.6	-0.9	9.6	1.1	x	x	x	x
C[C@@H]1CCCCO[C@H](CN(C)Cc2ccccc2)[C@H](C)CN([C@@H](C)CO)C(=O)c2cc(NS(=O)(=O)c3ccc(Cl)cc3)ccc2O1	-35.1	-1.8	102.5*	-0.3	91.9	88.5	28.3	102.8*
CC(C)NC(=O)N(C)C[C@H]1Oc2cc(-c3ccncc3)ccc2S(=O)(=O)N([C@@H](C)CO)C[C@H]1C	-1.1	-2.0	u	1.2	63.8	-14.4	5.6	20.0
CC(C)NC(=O)N1C[C@H]2[C@@H](c3ccccc31)[C@H](CO)N2C(=O)Nc1ccc(F)cc1	-1.7	0.5	27.4	x	x	x	x	x
CC1C=NC(S(=O)(=O)N2CC[C@@H]3[C@@H](CO)N(C)c4ccc(-c5ccccc5F)cc4[C@@H]32)=N1 (stereo partly specified)	16.7	0.0	76.2	x	x	x	x	x
O=C(Cc1ccccn1)N1CC2(C1)[C@@H](c1ccccc1)[C@@H](CO)N2C(=O)c1ccccc1	2.8	-0.6	x	x	x	x	x	x
CO[C@@H]1CN(C)C(=O)c2ccc(NC(=O)c3ccc4c(c3)OCO4)cc2OC[C@H](C)N(CCC(F)(F)F)C[C@H]1C	-39.4	1.3	10.1	0.5	x	x	x	x
COc1ccc(NC(=O)Nc2ccc3c(c2)C(=O)N([C@H](C)CO)C[C@@H](C)[C@@H](CN(C)S(=O)(=O)c2cccs2)OCCCC[C@@H](C)O3)cc1	-44.2	-2.6	x	-2.3	x	x	x	x
C[C@@H]1CN([C@H](C)CO)C(=O)c2cccc(NC(=O)Nc3ccc4c(c3)OCO4)c2O[C@H]1CN(C)Cc1ccc(C(=O)Nc2ccccc2N)cc1	-86.4*	0.1	112.1*	x	102.3*	91.7	-1.1	71.4*
